Assay results published in ChEMBL document CHEMBL2176911 (J Med Chem, 2012).
The source made the active and inactive calls. The calls are words filed in the database; no cut-off is given here.

Legend:
[1] = biological target: Glycogen synthase kinase-3 alpha (Homo sapiens, UniProt P49840); assay: Binding affinity to GSK3A
[2] = Inhibition of CK2 at 1 uM after 30 mins
[3] = biological target: Protein VAC14 homolog (Mus musculus) (UniProt Q80WQ2); assay: Binding affinity to VAC14 in mouse brain homogenate by Western blot analysis; assay type: tissue-based
Outline: (§1)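 Bead pull-down from HT22 cell or mouse brain extracts, with ethanolamine beads lacking ligand as control. Specificity was tested by adding excess free inhibitor to the extracts before binding.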

[4] = system: HT-22; assay: Inhibition of GSK3 isolated from mouse HT22 cells; assay type: cell-free
[5] = biological target: Dual specificity protein kinase CLK1 (Mus musculus, UniProt P22518); assay: Inhibition of mouse recombinant GST-tagged CLK1 expressed in Escherichia coli using GRSRSRSRSRSR as substrate and [gamma33P]ATP after 30 mins by scintillation counting
Outline: (§2)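 Panel of purified kinases (recombinant from several species plus native enzymes), each assayed radiometrically over a range of inhibitor concentrations; IC50 in μM calculated from the dose-response curves.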

[6] = organism: Mus musculus; assay: Binding affinity to GSK3beta2 in mouse brain homogenate by Western blot analysis; assay type: tissue-based; outline: as §1
[7] = biological target: Dual specificity tyrosine-phosphorylation-regulated kinase 1A (Homo sapiens) (UniProt Q13627); assay: Inhibition of human recombinant GST-tagged DYRK1A expressed in Escherichia coli using KKISGRLSPIMTEQ as substrate at 10 uM after 30 mins
[8] = biological target: 1-phosphatidylinositol 3-phosphate 5-kinase (Mus musculus) (UniProt Q9Z1T6); assay: Binding affinity to phosphatidylinositol-3-phosphate 5-kinase type 3 in mouse brain homogenate by Western blot analysis; assay type: tissue-based; outline: as §1
[9] = biological target: Cyclin-dependent kinase 7/ cyclin H (Homo sapiens, UniProt P50613); assay: Inhibition of human recombinant CDK7/cyclin H expressed in insect cell using YSPTSPSYSPTSPSYSPTSPSKKKK as substrate and [gamma33P]ATP after 30 mins by scintillation counting; outline: as §2
[10] = system: HT-22; assay: Neuroprotective activity against glutamate-induced toxicity in mouse HT22 cells at 10 to 20 uM up to 48 hrs by MTS assay; assay type: functional, cell-based
[11] = biological target: Dual specificity protein kinase CLK3 (Mus musculus, UniProt O35492); assay: Inhibition of mouse recombinant GST-tagged CLK3 expressed in Escherichia coli using GRSRSRSRSRSR as substrate and [gamma33P]ATP after 30 mins by scintillation counting; outline: as §2
[12] = biological target: Serine/threonine-protein kinase pim-3 (Homo sapiens) (UniProt Q86V86); assay: Inhibition of human recombinant His6-tagged PIM3 expressed in Sf21 cells using RSRHSSYPAGT as substrate at 10 uM after 30 mins
[13] = biological target: Casein kinase II subunit alpha (Mus musculus) (UniProt Q60737); assay: Binding affinity to CK2 alpha subunit in mouse brain homogenate by Western blot analysis; assay type: tissue-based; outline: as §1
[14] = biological target: Dual specificity tyrosine-phosphorylation-regulated kinase 3 (Homo sapiens) (UniProt O43781); assay: Inhibition of human recombinant GST-tagged DYRK3 expressed in Escherichia coli using KKISGRLSPIMTEQ as substrate at 1 uM after 30 mins
[15] = biological target: Casein kinase II (Homo sapiens, UniProt P19784+P67870+P68400); assay: Inhibition of human recombinant CK2 using RRREDEESDDEE as substrate and [gamma33P]ATP after 30 mins by scintillation counting; assay type: protein-complex assay
Outline: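 Purified recombinant kinase from a 26-enzyme panel, with inhibitor tested at various concentrations. IC50 in μM calculated from dose–response curves.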

[16] = Inhibition of Leishmania major recombinant CK1 expressed in Escherichia coli using RRKHAAIGpSAYSITA as substrate and [gamma33P]ATP after 30 mins by scintillation counting; outline: as §2
[17] = biological target: 1-phosphatidylinositol 3-phosphate 5-kinase (Mus musculus) (UniProt Q9Z1T6); assay: Binding affinity to phosphatidylinositol-3-phosphate 5-kinase type 3 in mouse HT22 cell lysate by Western blot analysis; assay type: cell-free; settings: HT-22; outline: as §1
[18] = biological target: Homeodomain-interacting protein kinase 3 (Homo sapiens, UniProt Q9H422); assay: Binding affinity to HIPK3
[19] = biological target: Glycogen synthase kinase-3 (Sus scrofa, UniProt B2LUN4+I6LNT8); assay: Inhibition of pig GSK3alpha/beta isolated from brain using YRRAAVPPSPSLSRHSSPHQ-phosphoS-EDEEE as substrate and [gamma33P]ATP after 30 mins by scintillation counting; outline: as §2

Sequence of 1-phosphatidylinositol 3-phosphate 5-kinase (Mus musculus) (Q9Z1T6 whole entry): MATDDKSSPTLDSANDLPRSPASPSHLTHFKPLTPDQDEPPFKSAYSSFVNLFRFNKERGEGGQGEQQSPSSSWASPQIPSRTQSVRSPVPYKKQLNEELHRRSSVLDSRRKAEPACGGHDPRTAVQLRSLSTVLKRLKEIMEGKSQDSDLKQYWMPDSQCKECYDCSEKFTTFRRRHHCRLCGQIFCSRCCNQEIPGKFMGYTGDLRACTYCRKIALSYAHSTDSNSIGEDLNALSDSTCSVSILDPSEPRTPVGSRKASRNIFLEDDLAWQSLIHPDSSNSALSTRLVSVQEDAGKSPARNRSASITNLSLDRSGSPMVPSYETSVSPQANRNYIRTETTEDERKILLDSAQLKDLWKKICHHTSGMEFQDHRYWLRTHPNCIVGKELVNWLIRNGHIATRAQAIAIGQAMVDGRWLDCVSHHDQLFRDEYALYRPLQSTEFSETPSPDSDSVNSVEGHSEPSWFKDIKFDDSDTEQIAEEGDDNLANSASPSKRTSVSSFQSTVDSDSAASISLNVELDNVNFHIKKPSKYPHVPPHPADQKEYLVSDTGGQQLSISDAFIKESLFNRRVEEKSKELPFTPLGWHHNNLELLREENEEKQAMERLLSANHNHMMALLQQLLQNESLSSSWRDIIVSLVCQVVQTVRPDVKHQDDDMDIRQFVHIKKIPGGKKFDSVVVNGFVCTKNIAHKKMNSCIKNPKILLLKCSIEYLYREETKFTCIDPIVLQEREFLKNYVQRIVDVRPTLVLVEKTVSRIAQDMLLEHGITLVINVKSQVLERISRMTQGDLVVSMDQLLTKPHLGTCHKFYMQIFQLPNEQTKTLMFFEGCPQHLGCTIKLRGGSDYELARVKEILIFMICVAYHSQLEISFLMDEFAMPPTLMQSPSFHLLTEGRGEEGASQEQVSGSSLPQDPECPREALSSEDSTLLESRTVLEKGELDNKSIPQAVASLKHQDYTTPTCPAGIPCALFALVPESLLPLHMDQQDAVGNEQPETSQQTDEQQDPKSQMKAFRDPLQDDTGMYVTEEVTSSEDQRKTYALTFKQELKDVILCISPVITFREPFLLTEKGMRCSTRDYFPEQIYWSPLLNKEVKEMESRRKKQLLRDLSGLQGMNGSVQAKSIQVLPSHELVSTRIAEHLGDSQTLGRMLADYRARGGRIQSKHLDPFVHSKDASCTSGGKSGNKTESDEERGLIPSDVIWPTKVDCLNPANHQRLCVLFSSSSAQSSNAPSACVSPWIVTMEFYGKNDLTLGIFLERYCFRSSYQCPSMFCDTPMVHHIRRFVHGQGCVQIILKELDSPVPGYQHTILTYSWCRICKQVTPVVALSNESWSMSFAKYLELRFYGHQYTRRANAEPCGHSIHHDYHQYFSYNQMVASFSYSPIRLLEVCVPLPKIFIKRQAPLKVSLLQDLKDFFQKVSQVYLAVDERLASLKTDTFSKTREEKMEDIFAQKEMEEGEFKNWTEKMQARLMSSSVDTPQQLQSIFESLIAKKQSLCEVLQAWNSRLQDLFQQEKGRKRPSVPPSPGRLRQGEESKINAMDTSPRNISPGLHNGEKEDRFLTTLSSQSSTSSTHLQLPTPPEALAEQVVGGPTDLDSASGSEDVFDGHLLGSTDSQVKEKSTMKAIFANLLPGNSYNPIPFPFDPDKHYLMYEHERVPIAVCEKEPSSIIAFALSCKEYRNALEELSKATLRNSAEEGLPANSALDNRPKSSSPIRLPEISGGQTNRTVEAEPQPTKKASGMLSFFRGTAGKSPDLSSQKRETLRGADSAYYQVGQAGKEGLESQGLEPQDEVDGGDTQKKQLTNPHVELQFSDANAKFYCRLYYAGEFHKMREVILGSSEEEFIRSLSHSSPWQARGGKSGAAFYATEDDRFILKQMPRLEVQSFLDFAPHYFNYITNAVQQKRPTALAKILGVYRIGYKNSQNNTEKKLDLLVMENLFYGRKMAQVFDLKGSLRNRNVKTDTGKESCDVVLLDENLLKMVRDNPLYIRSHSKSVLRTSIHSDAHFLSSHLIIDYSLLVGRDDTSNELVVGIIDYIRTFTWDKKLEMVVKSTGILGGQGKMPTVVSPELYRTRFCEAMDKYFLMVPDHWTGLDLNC
Sequence of Cyclin-dependent kinase 7/ cyclin H (P51946 whole entry): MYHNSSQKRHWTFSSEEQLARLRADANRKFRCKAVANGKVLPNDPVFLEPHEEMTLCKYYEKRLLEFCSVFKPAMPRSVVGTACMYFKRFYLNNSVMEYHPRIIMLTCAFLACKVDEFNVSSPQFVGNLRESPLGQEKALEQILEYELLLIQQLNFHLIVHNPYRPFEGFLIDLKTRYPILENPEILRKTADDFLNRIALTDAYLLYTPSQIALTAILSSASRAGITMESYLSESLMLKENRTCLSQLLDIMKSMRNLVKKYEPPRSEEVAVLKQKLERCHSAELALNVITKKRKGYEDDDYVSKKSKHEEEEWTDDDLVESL
Sequence of Cyclin-dependent kinase 7/ cyclin H (P50613 whole entry): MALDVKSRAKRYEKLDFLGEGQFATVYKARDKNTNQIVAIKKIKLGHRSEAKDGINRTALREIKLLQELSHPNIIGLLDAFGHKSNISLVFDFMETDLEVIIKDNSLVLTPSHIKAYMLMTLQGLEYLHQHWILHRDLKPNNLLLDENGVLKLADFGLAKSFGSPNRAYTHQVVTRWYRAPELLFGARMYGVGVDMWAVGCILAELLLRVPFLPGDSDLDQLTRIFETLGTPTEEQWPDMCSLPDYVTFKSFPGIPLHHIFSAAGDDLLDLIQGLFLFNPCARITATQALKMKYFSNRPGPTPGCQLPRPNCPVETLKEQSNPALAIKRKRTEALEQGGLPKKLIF
Sequence of Dual specificity protein kinase CLK3 (O35492 whole entry): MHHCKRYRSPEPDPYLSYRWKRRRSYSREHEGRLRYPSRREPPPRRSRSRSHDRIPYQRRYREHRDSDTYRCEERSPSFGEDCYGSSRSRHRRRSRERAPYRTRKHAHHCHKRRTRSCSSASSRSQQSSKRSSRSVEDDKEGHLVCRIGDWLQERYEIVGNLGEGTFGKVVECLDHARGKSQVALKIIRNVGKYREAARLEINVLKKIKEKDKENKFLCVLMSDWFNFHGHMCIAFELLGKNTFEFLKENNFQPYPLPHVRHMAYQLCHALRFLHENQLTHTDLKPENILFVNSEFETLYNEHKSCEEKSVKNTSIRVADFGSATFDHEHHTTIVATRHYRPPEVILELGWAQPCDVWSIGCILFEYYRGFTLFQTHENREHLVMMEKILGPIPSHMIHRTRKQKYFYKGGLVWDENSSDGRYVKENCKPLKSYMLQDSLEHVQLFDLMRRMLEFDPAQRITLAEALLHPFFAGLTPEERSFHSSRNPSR
Sequence of Dual specificity protein kinase CLK1 (P22518 whole entry): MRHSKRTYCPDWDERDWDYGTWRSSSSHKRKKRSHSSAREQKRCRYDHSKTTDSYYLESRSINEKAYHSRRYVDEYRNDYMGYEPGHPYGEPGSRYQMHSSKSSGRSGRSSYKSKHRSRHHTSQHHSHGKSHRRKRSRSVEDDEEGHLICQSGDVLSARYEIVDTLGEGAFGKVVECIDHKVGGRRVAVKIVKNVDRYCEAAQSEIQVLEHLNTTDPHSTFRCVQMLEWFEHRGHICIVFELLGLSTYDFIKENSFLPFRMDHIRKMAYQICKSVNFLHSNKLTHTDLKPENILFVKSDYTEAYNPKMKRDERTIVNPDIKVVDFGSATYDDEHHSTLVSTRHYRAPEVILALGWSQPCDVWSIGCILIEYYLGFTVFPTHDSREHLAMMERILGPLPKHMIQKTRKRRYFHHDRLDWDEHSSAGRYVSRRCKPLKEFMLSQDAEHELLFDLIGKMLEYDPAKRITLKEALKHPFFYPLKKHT
Sequence of Casein kinase II (P67870 whole entry): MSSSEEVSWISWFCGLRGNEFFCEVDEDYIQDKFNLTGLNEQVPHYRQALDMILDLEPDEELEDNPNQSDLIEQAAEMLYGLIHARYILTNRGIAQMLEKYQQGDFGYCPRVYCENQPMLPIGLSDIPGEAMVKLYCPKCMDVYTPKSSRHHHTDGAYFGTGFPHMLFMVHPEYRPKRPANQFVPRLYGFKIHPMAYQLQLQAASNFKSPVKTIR
Sequence of Casein kinase II (P68400 whole entry): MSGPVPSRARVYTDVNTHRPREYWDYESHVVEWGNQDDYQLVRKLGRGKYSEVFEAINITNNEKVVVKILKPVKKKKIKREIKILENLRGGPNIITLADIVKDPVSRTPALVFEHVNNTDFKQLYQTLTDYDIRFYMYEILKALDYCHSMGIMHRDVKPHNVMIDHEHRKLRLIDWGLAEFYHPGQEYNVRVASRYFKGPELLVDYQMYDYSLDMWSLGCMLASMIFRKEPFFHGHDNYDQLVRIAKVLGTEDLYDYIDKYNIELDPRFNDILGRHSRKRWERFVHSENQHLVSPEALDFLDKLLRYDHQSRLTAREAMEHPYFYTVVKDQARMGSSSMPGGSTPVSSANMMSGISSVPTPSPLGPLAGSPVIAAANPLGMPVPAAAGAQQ
Sequence of Casein kinase II (P19784 whole entry): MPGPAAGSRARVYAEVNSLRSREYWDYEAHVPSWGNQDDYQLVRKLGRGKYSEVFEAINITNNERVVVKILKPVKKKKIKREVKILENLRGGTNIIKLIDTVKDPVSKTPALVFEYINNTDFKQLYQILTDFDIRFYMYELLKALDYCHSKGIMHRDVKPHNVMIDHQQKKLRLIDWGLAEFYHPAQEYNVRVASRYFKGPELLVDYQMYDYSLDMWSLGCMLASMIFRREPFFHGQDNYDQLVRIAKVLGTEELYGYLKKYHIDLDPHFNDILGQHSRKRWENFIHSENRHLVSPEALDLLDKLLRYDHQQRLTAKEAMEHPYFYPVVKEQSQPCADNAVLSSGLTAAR

## O=C1NC(Nc2ccccc2)=N/C1=C\c1ccc2c(c1)OCO2
[1]
  Kd: 550 nM
[2]
  inhibition: Active
[3]
  Activity: Active
[4]
  inhibition: inactive
[5]
  IC50: 71 nM
[6]
  Activity: Active
[7]
  inhibition: Active
[8]
  Activity: Active
[9]
  IC50: > 10 µM
[10]
  Activity: Active
[11]
  IC50: > 10 µM
[12]
  inhibition: Active
[13]
  Activity: Active
[14]
  inhibition: Active
[15]
  IC50: 320 nM
[16]
  IC50: ≥ 10 µM
[17]
  Activity: Active
[18]
  Kd: 230 nM
[19]
  IC50: 0.41 µM
